According to article PMC4832308 (Cancer, 2015):
In brackets after ≈: the same amount, converted by molar mass. Several values for one entry are separate records, joined by “and”; a condition that tells them apart may be missing. Identical values can stand only once. Like-named read-outs stand apart in the source and are kept apart here.

What was measured:
[1] = system: patients with advanced solid tumors or multiple myeloma; assay: phase 1 dose escalation: preliminary efficacy; format: in vivo, human
Outline: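 Single dose on day −1, then oral daily dosing after a ≥6-h fast in 28-day cycles until progression. Tumors were imaged by CT or MRI. Response was scored by RECIST 1.1, international uniform criteria for myeloma, or revised high-grade glioma criteria. Evaluable patients were eligible, completed ≥1 cycle, and had baseline plus ≥1 postbaseline assessment. Disease control rate was given with a 90% confidence interval.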

[2] = plasma pharmacokinetics in patients; format: in vivo, human
[3] = system: pS6RP; assay: blood biomarker analysis by flow cytometry and PK/PD modeling; format: in vivo, human; settings: for EC50: Homo sapiens, read-out: EC50 for pS6RP inhibition
Outline: (§1)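 Sodium-heparin patient whole blood, taken predose and 1.5–5 h postdose: 1 h at 37°C, 15-min anti-IgD plus LPS stimulation, lyse/fix, methanol overnight at −80°C, then CD3/CD14/CD20 and phospho-staining and flow cytometry. Bead-calibrated MFI reported as ERF. Baseline-relative change vs plasma drug (chiral LC-MS) was fitted by a direct inhibitory NONMEM model for EC50: p4EBP1 in T cells, pS6RP in B cells and monocytes.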

[4] = system: p4EBP1; assay: as above; format: in vivo, human
Outline: as §1

[5] = system: pS6RP; assay: immuno‐histochemical staining of tumor biopsies; format: in vivo, human; settings: pre‐ vs on‐treatment (days 15‐22), HCC and salivary gland tumor, 30‐mg/d cohort
Outline: (§2)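 Optional pretreatment and on-treatment (days 15–22) tumor biopsies from 2 patients in the 30-mg/d cohort (HCC and salivary gland tumor). Paraffin-embedded sections were immunostained per antibody (pS6RP, p4EBP1, pAKT, Ki-67) or TUNEL-labelled, then scored by quantitative image analysis.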

[6] = system: pAKT; assay: immuno‐histochemical staining of tumor biopsies; format: in vivo, human; settings: pre‐ vs on‐treatment (days 15‐22), HCC and salivary gland tumor, 30‐mg/d cohort
Outline: as §2

[7] = system: Ki67; assay: immuno‐histochemical staining of tumor biopsies; format: in vivo, human; settings: pre‐ vs on‐treatment (days 15‐22), HCC and salivary gland tumor, 30‐mg/d cohort
Outline: as §2

[8] = system: TUNEL‐positive cells; assay: TUNEL staining of tumor biopsies; format: in vivo, human; settings: HCC and salivary gland tumor samples after treatment
Outline: as §2

[9] = system: p4EBP1; assay: immuno‐histochemical staining of tumor biopsies; format: in vivo, human; settings: HCC sample after treatment initiation
Outline: as §2

[10] = system: non‐Hodgkin lymphoma cell lines; settings: cited from earlier work
[11] = system: solid tumor lines, including breast, glioma, hepatocellular carcinoma (HCC), and non–small cell lung cancer; settings: cited from earlier work
[12] = system: PC3 prostate cancer; settings: cited from earlier work
[13] = 30‐, 45‐, and 60‐mg dose levels, 3 hours on treatment

CO[C@H]1CC[C@H](N2C(=O)CNc3ncc(-c4ccc(C(C)(C)O)nc4)nc32)CC1 [CC‐223]
complete response ([1]; 20 patients evaluable for efficacy): No patient had a complete response | patients with stable disease ([1]; across ≥15 mg/d cohorts): 8 patients | patients with progressive disease ([1]; best response): 12 patients | duration of partial response / disease control ([1]; breast cancer patient with PR, 30‐mg/d cohort): 220 days | disease control duration ([1]; breast cancer patient with SD): 168 days | partial response rate ([1]; breast cancer patient, 30‐mg/d cohort): 3.6% | patients with reduction in target lesions ([1]; in addition to the PR): 5 patients | patients with SD >100 days ([1]; in vivo): 5 patients | patients with disease control durations of >100 days ([1]; in vivo): Six | best overall response rate per investigator ([1]; safety population): 3.6% | disease control rate ([1]; safety population): 32% and 32.1% | stable disease rate ([1]; safety population): 29% | dose dependence of Cmax and AUC from time 0 to infinity ([2]; 30‐ to 60‐mg dose range, single or multiple doses): dose‐proportional | half-life ([2]; human, plasma, oral): 4.86 to 5.64 h | ratio of AUC0‐24 between day 15 and day 1 ([2]; multiple dosing): ≤ 22% | pS6RP inhibition in blood cells [3, 13]: > 70% | EC50 ([3]; B-cell): 0.0203 µg/mL (≈ 0.0511 µM) | EC50 ([3]; Monocyte): 0.174 µg/mL (≈ 0.438 µM) | p4EBP1 inhibition in blood cells [4, 13]: > 40% | EC50 ([4]; Homo sapiens, T-cell, read-out: EC50 for p4EBP1 inhibition): 0.113 µg/mL (≈ 0.284 µM) | pS6RP staining in tumor biopsies [5]: Significant inhibition | pAKT staining in tumor biopsies [6]: Significant inhibition | Ki67 staining in tumor biopsies [7]: Significant inhibition | TUNEL‐positive cells in tumor biopsies [8]: increase | p4EBP1 in tumor biopsy [9]: inhibition | activity against non‐Hodgkin lymphoma cell lines [10]: active | activity against solid tumor lines [11]: active | single‐agent activity in xenograft model [12]: single‐agent activity
